Assay results published in ChEMBL document CHEMBL1137720, “New acyclic nucleosides analogues as potential analgesic, anti-inflammatory, anti-oxidant and anti-microbial derived from pyrimido[4,5-b]quinolines” (2009).

Experiments:
Mus musculus [1] = species on record: Mus musculus; assay: Analgesic activity in Swiss mouse assessed as reaction time after 60 mins by hot plate test; format: functional
In short: (§1)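 Swiss mice of both sexes, 25–30 g, were housed at 22 ± 1 °C on a 12 h light/dark cycle with free access to diet and water. Hot-plate testing followed Turner's method.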

Escherichia coli = assay: Antibacterial activity against Escherichia coli ATCC 23566 at 100 ug/disk after 24 to 48 hrs by agar disk diffusion method; format: functional; conditions: read-out: DIZ
In short: (§2)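 Agar disc diffusion used sterile 5 mm filter-paper discs loaded with 100 µg per disc, with DMSO as solvent. Plates were incubated 24–28 h at 37 °C and inhibition zone diameters measured: 6–10 mm slight, 11–15 mm moderate, >15 mm high. For MIC, discs carried varying amounts, and MIC was the lowest amount giving no visible growth.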

Rattus norvegicus [2] = assay: Antiinflammatory activity in Sprague-Dawley rat assessed as inhibition of carrageenan-induced paw edema after 3 hrs; format: functional
In short: (§3)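 Adult female Sprague-Dawley rats, 150–180 g, were used (n = 6 per group). Paw volume increase after carrageenan was read at 1, 2, 3 and 4 h. % edema inhibition was calculated against untreated controls. The reference drug was given orally at 10 mg/kg as an aqueous suspension.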

Rattus norvegicus [3] = assay: Antiinflammatory activity in Sprague-Dawley rat assessed as inhibition of carrageenan-induced paw edema after 1 hr; format: functional; in short: as §3
Candida albicans = assay: Antimicrobial activity against Candida albicans ATCC 14053 at 100 ug/disk after 5 days by agar disk diffusion method; format: functional; conditions: ATCC 14053, 120 h, read-out: DIZ
[4] = Antioxidant activity in Sprague-Dawley rat erythrocytes assessed as ABTS-induced hemolysis after 1 hr; format: functional, Erythrocyte; set-up: concentration or dose not given beside the values
[5] = Antioxidant activity assessed as inhibition of ABTS-oxidation in 0.1 M phosphate buffer at pH 7; format: functional
In short: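 ABTS (60 µM, 2 mL) was mixed with MnO2 (25 mg/mL) in 0.1 M phosphate buffer pH 7, then shaken, centrifuged and filtered. Radical solution A734 was set to about 0.5. MeOH/buffer served as negative control.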

Aspergillus fumigatus = assay: Antimicrobial activity against Aspergillus fumigatus ATCC 96918 at 100 ug/disk after 5 days by agar disk diffusion method; format: functional; conditions: ATCC 96918, 120 h, read-out: DIZ
Staphylococcus aureus = assay: Antibacterial activity against Staphylococcus aureus ATCC 25923 at 100 ug/disk after 24 to 48 hrs by agar disk diffusion method; format: functional; conditions: read-out: DIZ; in short: as §2
Mus musculus [6] = species on record: Mus musculus; assay: Analgesic activity in Swiss mouse assessed as reaction time after 30 mins by hot plate test; format: functional; in short: as §1
Mus musculus [7] = species on record: Mus musculus; assay: Analgesic activity in Swiss mouse assessed as reaction time after 90 mins by hot plate test; format: functional; in short: as §1
Rattus norvegicus [8] = assay: Antiinflammatory activity in Sprague-Dawley rat assessed as inhibition of carrageenan-induced paw edema after 4 hrs; format: functional; in short: as §3
Pseudomonas aeruginosa = assay: Antibacterial activity against Pseudomonas aeruginosa ATCC 10145 at 100 ug/disk after 24 to 48 hrs by agar disk diffusion method; format: functional; conditions: read-out: DIZ; in short: as §2
Rattus norvegicus [9] = assay: Antiinflammatory activity in Sprague-Dawley rat assessed as inhibition of carrageenan-induced paw edema after 2 hrs; format: functional; in short: as §3
Nucleic Acid = assay: Inhibition of bleomycin-induced DNA damage assessed as absorbance at 532 nm after 1 hr at 37 degC; format: nucleic-acid assay
In short: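 The 0.5 mL reaction contained calf thymus DNA (0.5 mg/mL), bleomycin sulfate (0.05 mg/mL), MgCl2 (5 mM), FeCl3 (50 µM) and compound at varying concentrations. After 1 h at 37 °C, the reaction was stopped with EDTA. TBA (1%) and HCl (25%) were added, followed by 10 min at 80 °C. After centrifugation, DNA damage was read as A532.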

| SMILES | Activity (Mus musculus [1]) | zone of inhibition at 100 µg/disc (Escherichia coli) | inhibition (INH) (Rattus norvegicus [2]) | inhibition (INH) (Rattus norvegicus [3]) | zone of inhibition at 100 µg/disc (Candida albicans) | Activity [4] | inhibition [5] | zone of inhibition at 100 µg/disc (Aspergillus fumigatus) | zone of inhibition at 100 µg/disc (Staphylococcus aureus) | Activity (Mus musculus [6]) | Activity (Mus musculus [7]) | inhibition (INH) (Rattus norvegicus [8]) | zone of inhibition at 100 µg/disc (Pseudomonas aeruginosa) | inhibition (INH) (Rattus norvegicus [9]) | deltaA (Nucleic Acid) |
| --- | --- | --- | --- | --- | --- | --- | --- | --- | --- | --- | --- | --- | --- | --- | --- |
| O=c1[nH]c(=S)[nH]c2nc3c(c(-c4ccccc4)c12)CCC/C3=C\c1ccccc1 | 2.65 s | 17 mm | 27.54% | 31.25% | 11 mm | 35.75% | 44.4% | 13 mm | 14 mm | 2.7 s | 2.583 s | 25% | 15 mm | 24% | – |
| O=c1c2c(-c3ccc(Cl)cc3)c3c(nc2nc2[nH]nc([C@H](O)[C@H](O)[C@H](O)[C@H](O)CO)n12)/C(=C/c1ccc(Cl)cc1)CCC3 | 7.4 s | 24 mm | 42.03% | 62.5% | 12 mm | 4.23% | 81.5% | 16 mm | 19 mm | 4.65 s | 9.567 s | 40.62% | 22 mm | 44% | 0.026 |
| O=c1c2c(-c3ccc(Cl)cc3)c3c(nc2nc2[nH]nc([C@H](O)[C@@H](O)[C@@H](O)[C@H](O)CO)n12)/C(=C/c1ccc(Cl)cc1)CCC3 | 5.45 s | 20 mm | 49.27% | 50% | 11 mm | 4.01% | 83.7% | 7 mm | 20 mm | 3.767 s | 6.767 s | 50% | 19 mm | 56% | 0.029 |
| O=C1O[C@H]([C@@H](O)CO)C(O)=C1O [ASCORBIC ACID] | – | – | – | – | – | 3.93% | – | – | – | – | – | – | – | – | 0.026 |
| CC(=O)N1CCN(c2ccc(OCC3COC(Cn4ccnc4)(c4ccc(Cl)cc4Cl)O3)cc2)CC1 (stereo not given) [KETOCONAZOLE] | – | – | – | – | 21 mm | – | – | 19 mm | – | – | – | – | – | – | – |
| CC(=O)OC[C@@H](OC(C)=O)[C@H](OC(C)=O)[C@H](OC(C)=O)[C@@H](OC(C)=O)c1n[nH]c2nc3nc4c(c(-c5ccc(Cl)cc5)c3c(=O)n12)CCC/C4=C\c1ccc(Cl)cc1 | 2.667 s | 14 mm | 18.48% | 21.88% | 11 mm | 8.33% | 42.6% | 11 mm | 10 mm | 2.65 s | 2.483 s | 17.19% | 10 mm | 14% | – |
| NNc1nc2nc3c(c(-c4ccc(Cl)cc4)c2c(=O)[nH]1)CCC/C3=C\c1ccc(Cl)cc1 | 4.067 s | 22 mm | 37.68% | 34.38% | 13 mm | 5.45% | 59.3% | 11 mm | 18 mm | 3.7 s | 6.617 s | 35.19% | 20 mm | 34% | – |
| CC(=O)OC[C@@H](OC(C)=O)[C@@H](OC(C)=O)[C@@H](/C=N/Nc1nc2nc3c(c(-c4ccc(Cl)cc4)c2c(=O)n1OC(C)=O)CCC/C3=C\c1ccc(Cl)cc1)OC(C)=O | 3.483 s | 14 mm | 28.98% | 18.75% | 10 mm | 30.75% | 35.2% | 8 mm | 13 mm | 3.667 s | 4.583 s | 22.22% | 15 mm | 28% | – |
